Measurements reported in publication PMC2606940 (The Journal of General Physiology, 2009).
Numbering of substitutions follows the chain as printed. Where two headings read alike, the source gives them in different places.

What was measured:
CLC-0 E166W mutant = molecular target: T1, CLC-0 E166W mutant (Torpedo marmorata, UniProt P21564, C212S/E166W); format: cell-based; details: read-out: Apparent affinity (K1/2)
T1 sequence (P21564 1-805 E166W/C212S): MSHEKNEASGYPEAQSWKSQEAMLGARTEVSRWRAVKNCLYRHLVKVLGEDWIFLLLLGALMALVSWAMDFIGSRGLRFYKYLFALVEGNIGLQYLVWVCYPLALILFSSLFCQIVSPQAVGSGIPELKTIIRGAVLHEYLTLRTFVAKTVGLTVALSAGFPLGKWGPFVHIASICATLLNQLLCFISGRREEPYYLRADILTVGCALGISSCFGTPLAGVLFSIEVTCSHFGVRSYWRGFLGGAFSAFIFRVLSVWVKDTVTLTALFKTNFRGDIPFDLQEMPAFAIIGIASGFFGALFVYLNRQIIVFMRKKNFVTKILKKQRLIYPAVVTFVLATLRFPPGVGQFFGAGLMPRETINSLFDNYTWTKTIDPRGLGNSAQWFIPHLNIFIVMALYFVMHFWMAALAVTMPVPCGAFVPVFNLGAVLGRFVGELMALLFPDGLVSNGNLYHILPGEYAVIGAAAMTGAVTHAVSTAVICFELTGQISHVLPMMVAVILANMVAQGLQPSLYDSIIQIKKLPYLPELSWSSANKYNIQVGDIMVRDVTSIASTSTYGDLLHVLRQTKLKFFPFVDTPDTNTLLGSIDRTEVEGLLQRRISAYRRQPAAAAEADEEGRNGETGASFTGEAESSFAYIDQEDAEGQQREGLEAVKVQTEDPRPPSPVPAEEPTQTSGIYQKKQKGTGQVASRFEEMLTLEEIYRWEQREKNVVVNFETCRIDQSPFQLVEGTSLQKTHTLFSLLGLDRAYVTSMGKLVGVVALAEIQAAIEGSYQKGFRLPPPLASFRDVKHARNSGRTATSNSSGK
In short: (§1)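 CLC-0 mutants in the C212S background were transfected into HEK293 cells with lipofectamine and recorded 1–3 d later as excised inside-out patches. Both sides held 130 mM NaCl, 5 mM MgCl2, 10 mM HEPES and 1 mM EGTA, pH 7.4. CPA was perfused continuously onto the cytoplasmic face. Steady-state current over the last 10 ms was normalized to bracketing blocker-free controls and fitted to a Langmuir function for K1/2. Values are mean ± SEM of ~4–6 patches.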

[1] = molecular target: T2, CLC-0 E166C mutant (E127/K519) (Torpedo marmorata, UniProt P21564, C212S/E166C); format: cell-based; details: for IC50: read-out: Apparent affinity (K1/2)
T2 sequence (P21564 1-805 E166C/C212S): T1 sequence (P21564 1-805 E166W/C212S) with W166C
In short: as §1

SMILES | IC50 (CLC-0 E166W mutant; −80 mV) [µM] | IC50 (CLC-0 E166W mutant; −100 mV) [µM] | IC50 (CLC-0 E166W mutant; −120 mV) [µM] | IC50 (CLC-0 E166W mutant; −140 mV) [µM] | IC50 (CLC-0 E166W mutant; −160 mV) [µM] | IC50 ([1]; −40 mV) [µM] | IC50 ([1]; −60 mV) [µM] | IC50 ([1]; −80 mV) [µM] | IC50 ([1]; −100 mV) [µM] | IC50 ([1]; −120 mV) [µM] | IC50 ([1]; −140 mV) [µM] | IC50 ([1]; −160 mV) [µM] | IC50 (CLC-0 E166W mutant; −60 mV) [µM] | block of current ([1]; 0.3 mM CPA, −160 mV) [%] | apparent koff ([1]; −160 mV) [s⁻¹] | apparent kon ([1]; −160 mV) [M⁻¹ s⁻¹]
CCCCCCCC(=O)O [octanoate] | 19200 ± 3300 | 13000 ± 2000 | 8600 ± 1300 | 5530 ± 870 | 3500 ± 590 | 88.5 ± 17.1 | 43.1 ± 6.4 | 20.7 ± 3.4 | 10.2 ± 1.8 | 5.6 ± 1.1 | 3.5 ± 0.8 | 2 ± 0.5 |  |  |  | 
O=C(O)COc1ccc(Cl)cc1 [CPA, p-chlorophenoxy acetate] | 6660 ± 980 | 3490 ± 410 | 1860 ± 220 | 970 ± 130 | 550 ± 70 | 581 ± 94 | 349 ± 15 | 186 ± 7 | 104 ± 3 | 61 ± 2 | 38 ± 1 | 26 ± 1 | 13200 ± 2100 | > 90 | 17.2 | 630000
